ChEMBL document CHEMBL1124554, “Chemical delivery systems for some penicillinase-resistant semisynthetic penicillins” (J Med Chem, 1989)

Assays:
Homo sapiens = species: Homo sapiens; assay: Half-life at pH 7.4 in human blood; Compound insoluble; format: ADME, organism-based
In short: (§1)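 Freshly collected rabbit or human whole blood, spiked from DMSO stock to 40 μM final and kept at 37 °C. Timed samples were extracted three times with 8% DMSO in acetonitrile, centrifuged, filtered and analyzed by HPLC. Pseudo-first-order rate constants came from linear regression of log peak height versus time.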

Oryctolagus cuniculus [1] = species: Oryctolagus cuniculus; assay: Half-life at pH 7.4 in rabbit blood; Compound insoluble; format: ADME, organism-based; in short: as §1
[2] = Half-life at pH 7.4 in rat 10% brain homogenate; format: ADME
In short: (§2)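 Fresh rat whole blood, or rat brain homogenized to 10% (w/v) in pH 7.4 phosphate buffer (1/20 M), spiked from DMSO stock to 40 μM final and held at 37 °C. Timed samples were extracted three times with 8% DMSO in acetonitrile, centrifuged, filtered and analyzed by HPLC. Pseudo-first-order rate constants came from log peak height versus time. Values are means of two determinations.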

[3] = Half-life at pH 7.4 in rat blood; format: ADME, organism-based; in short: as §2
[4] = Half-life in phosphate buffer (0.05 M, mu = 0.15) at 30 degree Celsius with pH 6.07; format: ADME
In short: (§3)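 DMSO stock added to 10 mL phosphate buffer (0.05 M, μ = 0.15) at the stated pH. Timed samples were analyzed by HPLC, with UV detection at 360 nm for dihydro CDS forms and 260 nm for quaternary salts. Pseudo-first-order disappearance rate constants came from linear regression of log peak height versus time, and half-lives were derived from them.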

[5] = Half-life in phosphate buffer (0.05 M, mu = 0.15) at 30 degree Centigrade with pH 6.88; format: ADME; in short: as §3
[6] = Half-life in phosphate buffer (0.05 M, mu = 0.15) at 30 degree Celsius with pH 7.43; format: ADME; in short: as §3
[7] = Half-life in phosphate buffer (0.05 M, mu = 0.15) at 30 degree Celsius with pH 7.73; format: ADME; in short: as §3
[8] = Half-life in phosphate buffer (0.05 M, mu = 0.15) at 30 degree Celsius with pH 8.05; format: ADME; in short: as §3
[9] = Half-life in phosphate buffer (0.05 M, mu = 0.15) at 30 degree Celsius with pH 6.15; format: ADME; in short: as §3
[10] = Half-life in phosphate buffer (0.05 M, mu = 0.15) at 30 degree Celsius with pH 6.93; format: ADME; in short: as §3
[11] = Half-life in phosphate buffer (0.05 M, mu = 0.15) at 30 degree Celsius with pH 7.45; format: ADME; in short: as §3
[12] = Half-life in phosphate buffer (0.05 M, mu = 0.15) at 30 degree Celsius with pH 7.79; format: ADME; in short: as §3
[13] = Second-order oxidation rate constant determined using ferricyanide; format: ADME
In short: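 Chemical oxidation with ferricyanide was run under pseudo-first-order conditions, with Fe(CN)6^3- in large excess over the CDS and pH held constant. Pseudo-first-order rates were measured at several ferricyanide concentrations, and the second-order constant (M^-1 s^-1) was derived from them.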

[14] = Half-life in phosphate buffer (0.05 M, mu = 0.15) at 30 degree Celsius with pH 8.14; format: ADME; in short: as §3
[15] = Lipophilicity was determined by reversed-phase HPLC; conditions: extrapolated to 100% water
[16] = (§4) Concentration of compound after 5 minutes in rabbit blood; format: ADME, organism-based, Oryctolagus cuniculus
[17] = Concentration of compound after 10 minutes in rabbit blood; format: ADME, organism-based, Oryctolagus cuniculus
Rattus norvegicus [18] = species: Rattus norvegicus; assay: Concentration of compound after 3 minutes in rat blood; format: functional, organism-based
[19] = Half-life at pH 7.4 in human blood; format: ADME, organism-based; in short: as §1
[20] = Half-life at pH 7.4 in rabbit blood; format: ADME, organism-based, Oryctolagus cuniculus; in short: as §1
[21] = Half-life in phosphate buffer (0.05 M, mu = 0.15) at 30 degree Celsius and pH 6.15; format: ADME; in short: as §3
[22] = Half-life in phosphate buffer (0.05 M, mu = 0.15) at 30 degree Celsius and pH 6.93; format: ADME; in short: as §3
[23] = Half-life in phosphate buffer (0.05 M, mu = 0.15) at 30 degree Celsius and pH 7.45; format: ADME; in short: as §3
Oryctolagus cuniculus [24] = species: Oryctolagus cuniculus; assay: Concentration of compound after 10 min in rabbit brain; format: functional, organism-based
In short: (§5)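 Oxacillin at 20 mg/kg, or an equimolar dose of its CDS, given i.v. to male Sprague-Dawley rats (tail vein) or male New Zealand albino rabbits (ear vein). Vehicle was water/ethanol/propylene glycol at 20 mg/mL. Samples were rat trunk blood after decapitation or rabbit ear-vein blood, with brain removed and frozen. Oxacillin was assayed by B. subtilis ATCC 6633 paper-disk diffusion and by HPLC. Values are means of two determinations.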

Oryctolagus cuniculus [25] = species: Oryctolagus cuniculus; assay: as §4; format: functional, organism-based; in short: as §5
Oryctolagus cuniculus [26] = species: Oryctolagus cuniculus; assay: Concentration of compound after 5 minutes in rabbit brain; format: functional, organism-based; in short: as §5
Oryctolagus cuniculus [27] = species: Oryctolagus cuniculus; assay: Concentration of compound after 10 min in rabbit blood; format: functional, organism-based; in short: as §5
Rattus norvegicus [28] = species: Rattus norvegicus; assay: Concentration of compound after 3 minutes in rat brain; format: functional, organism-based; in short: as §5

SMILES	half-life [2]	half-life [3]	half-life [4]	half-life [5]	half-life [6]	half-life [7]	half-life [12]	ko [13]	half-life [14]	Log k [15]	further results
COc1cccc(OC)c1C(=O)NC1C(=O)N2C1SC(C)(C)[C@@H]2C(=O)OCOC(=O)c1ccc[n+](C)c1.[I-] (some centres not stated)	1.1 min	1 min	58.6 min	12 min	3.6 min	2 min	–	–	–	–	T1/2 (Homo sapiens): Insoluble; T1/2 (Oryctolagus cuniculus [1]): Insoluble; half-life [8]: 1 min
Cc1onc(-c2ccccc2Cl)c1C(=O)NC1C(=O)N2C1SC(C)(C)[C@@H]2C(=O)OCOC(=O)C1=CN(C)C=CC1 (some centres not stated)	10 min	3.8 min	–	–	–	–	305 min	0.36 M⁻¹ s⁻¹	165 min	3.06	half-life [9]: 350 min; half-life [10]: 506 min; half-life [11]: 377 min
Cc1onc(-c2ccccc2)c1C(=O)NC1C(=O)N2C1SC(C)(C)[C@@H]2C(=O)OCOC(=O)c1ccc[n+](C)c1.[I-] (some centres not stated)	1.2 min	0.7 min	49 min	10.3 min	3.4 min	1.9 min	–	–	–	–	half-life [8]: 1.1 min
Cc1onc(-c2ccccc2)c1C(=O)N[C@@H]1C(=O)N2[C@@H]1SC(C)(C)[C@@H]2C(=O)[O-].[Na+]	–	–	–	–	–	–	–	–	–	1.868	concentration at 5 min [16]: 15300 ng/mL; concentration at 10 min [17]: 9100 ng/mL; Concentration (Rattus norvegicus [18]): 41.1 µg/mL
Cc1onc(-c2ccccc2Cl)c1C(=O)NC1C(=O)N2C1SC(C)(C)[C@@H]2C(=O)[O-].[Na+] (some centres not stated)	–	–	–	–	–	–	–	–	–	2.097	–
Cc1onc(-c2c(Cl)cccc2Cl)c1C(=O)NC1C(=O)N2C1SC(C)(C)[C@@H]2C(=O)OCOC(=O)C1=CN(C)C=CC1 (some centres not stated)	12.6 min	4.1 min	–	–	–	–	932 min	0.23 M⁻¹ s⁻¹	598 min	3.41	half-life [9]: 464 min; half-life [10]: 1010 min; half-life [11]: 1030 min
Cc1onc(-c2c(Cl)cccc2Cl)c1C(=O)NC1C(=O)N2C1SC(C)(C)[C@@H]2C(=O)[O-].[Na+] (some centres not stated)	–	–	–	–	–	–	–	–	–	2.435	–
COc1cccc(OC)c1C(=O)NC1C(=O)N2C1SC(C)(C)[C@@H]2C(=O)OCOC(=O)C1=CN(C)C=CC1 (some centres not stated)	8 min	0.2 min	–	–	–	–	103 min	0.701 M⁻¹ s⁻¹	55.7 min	2.28	half-life [19]: 116 min; half-life [20]: 10.7 min; half-life [21]: 130 min; half-life [22]: 238 min; half-life [23]: 134 min
Cc1onc(-c2c(Cl)cccc2Cl)c1C(=O)NC1C(=O)N2C1SC(C)(C)[C@@H]2C(=O)OCOC(=O)c1ccc[n+](C)c1.[I-] (some centres not stated)	1 min	0.7 min	44.4 min	14.7 min	3.9 min	2.9 min	–	–	–	–	–
COc1cccc(OC)c1C(=O)N[C@@H]1C(=O)N2[C@@H]1SC(C)(C)[C@@H]2C(=O)[O-].[Na+]	–	–	–	–	–	–	–	–	–	0.658	–
Cc1onc(-c2ccccc2)c1C(=O)NC1C(=O)N2C1SC(C)(C)[C@@H]2C(=O)OCOC(=O)C1=CN(C)C=CC1 (some centres not stated)	5.4 min	1.1 min	–	–	–	–	172 min	0.48 M⁻¹ s⁻¹	100 min	2.82	half-life [19]: 7.5 min; half-life [20]: 23.7 min; half-life [9]: 249 min; half-life [10]: 277 min; half-life [11]: 196 min; Concentration (Oryctolagus cuniculus [24]): 0.3 µg/mL; Concentration (Oryctolagus cuniculus [25]): 4.6 µg/mL; Concentration (Oryctolagus cuniculus [26]): 0.3 µg/mL; Concentration (Oryctolagus cuniculus [27]): 2.2 µg/mL; Concentration (Rattus norvegicus [18]): 26.2 µg/mL; Concentration (Rattus norvegicus [28]): 2.1 µg/mL
Cc1onc(-c2ccccc2Cl)c1C(=O)NC1C(=O)N2C1SC(C)(C)[C@@H]2C(=O)OCOC(=O)c1ccc[n+](C)c1.[I-] (some centres not stated)	1.1 min	0.6 min	56 min	11.3 min	3.5 min	2.1 min	–	–	–	–	half-life [8]: 1 min
